Measured values collected from several papers.
Lines come from different studies, so protocols differ.
Cell line: MM1.S
Read-out: cell growth or viability

| Structure (SMILES) | technique | time | endpoint | value |
| --- | --- | --- | --- | --- |
| CCOC(=O)C1=C(C)NC(=S)NC1c1cccc(O)c1 (centres unmarked) | ATP luminescence | 72 h | IC50 | 144000 nM |
| O=C(C[C@@H](C(F)F)n1ccc(F)n1)N1CCC(O)(Cn2cnc3c(cnn3-c3ccc(F)cc3)c2=O)CC1 | ATP luminescence | 5 days | IC50 | 33 nM |
| CC(C)C[C@H](NC(=O)[C@H](Cc1ccccc1)NC(=O)c1cnccn1)B(O)O | ATP luminescence | – | EC50 | 1.5 nM |
| C=CC(=O)N1CCC[C@@H](n2nc(-c3ccc(Oc4ccccc4)cc3)c3c(N)ncnc32)C1 | – | 48 h | GI50 | 7560 nM |
| N[C@@H]1CCCN(c2c(/C=C3\SC(=O)NC3=O)cccc2-c2ccccc2)C1 | thymidine uptake | 72 h | GI50 | 711 nM |
| CON(C)C(=O)N1N=C(c2cc(F)ccc2F)S[C@@]1(CCCN)c1ccccc1 | ATP luminescence | 72 h | IC50 | 4.9 nM |
| CC(C)C[C@H](NC(=O)[C@H](Cc1ccccc1)NC(=O)c1cnccn1)B(O)O | ATP luminescence | 48 h | IC50 | 15 nM |
| CCS(=O)(=O)Nc1ccc(Oc2ccc(Cl)cc2)c(-c2cn(C)c(=O)c3ccccc23)c1 | resazurin | 72 h | IC50 | 3.5 nM |
